Laboratory results as given in ChEMBL document CHEMBL1155975, “Pentacyclo-undecane derived cyclic tetra-amines: synthesis and evaluation as potent anti-tuberculosis agents” (Eur J Med Chem, 2009).
In brackets after ≈: the same amount, converted by molar mass.

Key:
[1] = test system: Mycobacterium tuberculosis; experiment: Antimycobacterial activity against Mycobacterium tuberculosis XDR infected in MDBK by BACTEC analysis; format: functional
Outline: (§1)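 Radiometric BACTEC 460 TB. Cultures were grown at 37 °C with stirring, inoculated into BACTEC vials at OD ~0.16 and grown to GI 500 (±50) as the primary culture. Compounds were diluted in methanol to 8–0.03125 µg/mL final. GI was recorded every 24 h, and a daily ΔGI >10 counted as growth. Strains were H37Rv (ATCC 25618) and XDR strain X194.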

[2] = test system: Mycobacterium tuberculosis; experiment: Antimycobacterial activity against Mycobacterium tuberculosis H37Rv infected in MDBK by BACTEC analysis; format: functional; outline: as §1
[3] = Cytotoxicity against MDBK cells after 48 hrs by MTT assay; format: cell-based; conditions: Bos taurus
Outline: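 MDBK monolayers were grown in RPMI 1640 with 10% heat-inactivated FBS and pen/strep. Cells were seeded at 5 × 10^4 per well, settled 6 h, then exposed 42 h at 37 °C to compounds in 1% methanol diluted in media; the vehicle served as the 100% viability control. MTT was added for 3 h and formazan read at 570 nm. Runs were quintuplicate, repeated on two days; % cytotoxicity = 100 − (OD sample/OD control × 100).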

[4] = test system: Mycobacterium tuberculosis; experiment: Antimycobacterial activity against Mycobacterium tuberculosis H37Rv after 21 days by broth macrodilution method; format: functional; conditions: 504 h
Outline: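 Triplicate tubes of Middlebrook 7H9 broth with casitone, glycerol and 10% OADC; methanol-dissolved compounds diluted twofold, 128–0.125 µg/mL. Inoculum from log-phase H37Rv, adjusted to McFarland 1 and diluted to 1 × 10^5 CFU/mL, 500 µL per tube. Compound-free and solvent controls included. Aerobic incubation at 37 °C, tubes read macroscopically every 7 days to day 21 for MIC.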

| Structure (SMILES) | MIC [1] | MIC [2] [µM] | IC50 [3] [µM] | MIC [4] [µM] |
| --- | --- | --- | --- | --- |
| NCC[C@H](O)C(=O)N[C@@H]1C[C@H](N)[C@@H](O[C@H]2O[C@H](CN)[C@@H](O)[C@H](O)[C@H]2O)[C@H](O)[C@H]1O[C@H]1O[C@H](CO)[C@@H](O)[C@H](N)[C@H]1O [AMIKACIN] | > 5 µg/mL | – | – | – |
| CC(C)=CCC/C(C)=C/CNCCNC1C2CC3CC(C2)CC1C3 (centres undefined) [SQ109] | – | 0.63 (≈ 0.208 µg/mL) | 26 | – |
| CC(C)=CCC/C(C)=C/CC/C(C)=C\CN1CCN(CCC23OC4(CCN5CCN(C/C=C(\C)CC/C=C(\C)CCC=C(C)C)CC5)C5C6CC(C7C6C4C72)C53)CC1 (centres undefined) | 0.63 µM | 0.32 (≈ 0.254 µg/mL) | 24 | 5.04 (≈ 4 µg/mL) |
| O=C(c1ccccc1)N1CCN(CCC23OC4(CCN5CCN(C(=O)c6ccccc6)CC5)C5C6CC(C7C6C4C72)C53)CC1 (centres undefined) | – | – | – | 216 (≈ 128 µg/mL) |
| OCCN(CCC12OC3(CCN(CCO)Cc4ccccc4)C4C5CC(C6C5C3C61)C42)Cc1ccccc1 (centres undefined) | – | – | – | 248 (≈ 128 µg/mL) |
| O=C(c1ccc([N+](=O)[O-])o1)N1CCCN(CCC23OC4(CCN5CCCN(C(=O)c6ccc([N+](=O)[O-])o6)CC5)C5C6CC(C7C6C4C72)C53)CC1 (centres undefined) | – | > 11.6 | – | 23.2 (≈ 16 µg/mL) |
| CCCCCCCCCCN1CCN(CCC23OC4(CCN5CCN(CCCCCCCCCC)CC5)C5C6CC(C7C6C4C72)C53)CC1 (centres undefined) | 0.75 µM | – | 25 | – |
| NNC(=O)c1ccncc1 [ISONIAZID] | > 0.2 µg/mL | – | – | – |
| CC1COc2c(N3CCN(C)CC3)c(F)cc3c(=O)c(C(=O)O)cn1c23 (centres undefined) [OFLOXACIN] | > 2 µg/mL | – | – | – |
| NC[C@H]1O[C@H](O[C@H]2[C@H](O)[C@@H](O[C@H]3O[C@H](CO)[C@@H](O)[C@H](N)[C@H]3O)[C@H](N)C[C@@H]2N)[C@H](O)[C@@H](O)[C@@H]1O [KANAMYCIN] | > 5 µg/mL | – | – | – |
| c1ccc(CN2CCCN(CCC34OC5(CCN6CCCN(Cc7ccccc7)CC6)C6C7CC(C8C7C5C83)C64)CC2)cc1 (centres undefined) | – | – | – | 108 (≈ 64.1 µg/mL) |
| CC(C)=CCC/C(C)=C\CN1CCN(CCC23OC4(CCN5CCN(C/C=C(\C)CCC=C(C)C)CC5)C5C6CC(C7C6C4C72)C53)CC1 (centres undefined) | 1.52 µM | 0.76 (≈ 0.499 µg/mL) | 30 | 6.09 (≈ 4 µg/mL) |
| O=C(c1ccc([N+](=O)[O-])o1)N1CCN(CCC23OC4(CCN5CCN(C(=O)c6ccc([N+](=O)[O-])o6)CC5)C5C6CC(C7C6C4C72)C53)CC1 (centres undefined) | – | > 12.1 | – | 24.1 (≈ 16 µg/mL) |
| CC[C@@H](CO)NCCN[C@@H](CC)CO [ETHAMBUTOL] | > 2.5 µg/mL | – | – | 19.6 (≈ 4 µg/mL) |
| c1ccc(CNCCC23OC4(CCNCc5ccccn5)C5C6CC(C7C6C4C72)C53)nc1 (centres undefined) | – | – | – | 298 (≈ 128 µg/mL) |
| c1ccc(CN2CCN(CCC34OC5(CCN6CCN(Cc7ccccc7)CC6)C6C7CC(C8C7C5C83)C64)CC2)cc1 (centres undefined) | – | – | – | 113 (≈ 64 µg/mL) |
| C1CNCCN(CCC23OC4(CCN5CCCNCC5)C5C6CC(C7C6C4C72)C53)C1 (centres undefined) | – | – | – | 155 (≈ 64 µg/mL) |
| CO[C@H]1/C=C/O[C@@]2(C)Oc3c(C)c(O)c4c(O)c(c(/C=N/N5CCN(C)CC5)c(O)c4c3C2=O)NC(=O)/C(C)=C\C=C\[C@H](C)[C@H](O)[C@@H](C)[C@@H](O)[C@@H](C)[C@H](OC(C)=O)[C@@H]1C [RIFAMPIN] | > 1 µg/mL | – | – | – |
